Reference: ChEMBL document CHEMBL5705890, “Antitumor activity of an allosteric inhibitor of centromere-associated protein-E” (Proc Natl Acad Sci U S A, 2010)
pKi: −log10 of the molar value.

Columns and labels:
UMUC3 = experiment: Anticancer activity against human UM-UC-3 cells assessed as cell doubling measured for 72 hrs by DAPI staining based analysis; assay type: functional
MDA-MB-468 = experiment: Anticancer activity against human MDA-MB-468 cells assessed as cell doubling measured for 72 hrs by DAPI staining based analysis; assay type: functional
NCI-H460 = experiment: Antitumor activity against human NCI-H460 cells in xenograft model assessed as tumor growth delay at 125 mg/kg relative to control; assay type: functional
Capan-2 = experiment: Anticancer activity against human Capan-2 cells assessed as cell doubling measured for 72 hrs by DAPI staining based analysis; assay type: functional
SAOS-2 = experiment: Anticancer activity against human SAOS-2 cells assessed as cell doubling measured for 72 hrs by DAPI staining based analysis; assay type: functional
[1] = molecular target: Centromere-associated protein E (Homo sapiens, UniProt Q02224); experiment: Uncompetitive binding affinity to C-terminal 6-his-tagged CENP-E (2 to 340 residues)(unknown origin) expressed in Escherichia coli BL21(DE3) assessed as apparent inhibition constant in presence of ATP; conditions: read-out: Ki(app)
Centromere-associated protein E (Homo sapiens, UniProt Q02224), sequence (Q02224 whole entry, the tested form may be a part): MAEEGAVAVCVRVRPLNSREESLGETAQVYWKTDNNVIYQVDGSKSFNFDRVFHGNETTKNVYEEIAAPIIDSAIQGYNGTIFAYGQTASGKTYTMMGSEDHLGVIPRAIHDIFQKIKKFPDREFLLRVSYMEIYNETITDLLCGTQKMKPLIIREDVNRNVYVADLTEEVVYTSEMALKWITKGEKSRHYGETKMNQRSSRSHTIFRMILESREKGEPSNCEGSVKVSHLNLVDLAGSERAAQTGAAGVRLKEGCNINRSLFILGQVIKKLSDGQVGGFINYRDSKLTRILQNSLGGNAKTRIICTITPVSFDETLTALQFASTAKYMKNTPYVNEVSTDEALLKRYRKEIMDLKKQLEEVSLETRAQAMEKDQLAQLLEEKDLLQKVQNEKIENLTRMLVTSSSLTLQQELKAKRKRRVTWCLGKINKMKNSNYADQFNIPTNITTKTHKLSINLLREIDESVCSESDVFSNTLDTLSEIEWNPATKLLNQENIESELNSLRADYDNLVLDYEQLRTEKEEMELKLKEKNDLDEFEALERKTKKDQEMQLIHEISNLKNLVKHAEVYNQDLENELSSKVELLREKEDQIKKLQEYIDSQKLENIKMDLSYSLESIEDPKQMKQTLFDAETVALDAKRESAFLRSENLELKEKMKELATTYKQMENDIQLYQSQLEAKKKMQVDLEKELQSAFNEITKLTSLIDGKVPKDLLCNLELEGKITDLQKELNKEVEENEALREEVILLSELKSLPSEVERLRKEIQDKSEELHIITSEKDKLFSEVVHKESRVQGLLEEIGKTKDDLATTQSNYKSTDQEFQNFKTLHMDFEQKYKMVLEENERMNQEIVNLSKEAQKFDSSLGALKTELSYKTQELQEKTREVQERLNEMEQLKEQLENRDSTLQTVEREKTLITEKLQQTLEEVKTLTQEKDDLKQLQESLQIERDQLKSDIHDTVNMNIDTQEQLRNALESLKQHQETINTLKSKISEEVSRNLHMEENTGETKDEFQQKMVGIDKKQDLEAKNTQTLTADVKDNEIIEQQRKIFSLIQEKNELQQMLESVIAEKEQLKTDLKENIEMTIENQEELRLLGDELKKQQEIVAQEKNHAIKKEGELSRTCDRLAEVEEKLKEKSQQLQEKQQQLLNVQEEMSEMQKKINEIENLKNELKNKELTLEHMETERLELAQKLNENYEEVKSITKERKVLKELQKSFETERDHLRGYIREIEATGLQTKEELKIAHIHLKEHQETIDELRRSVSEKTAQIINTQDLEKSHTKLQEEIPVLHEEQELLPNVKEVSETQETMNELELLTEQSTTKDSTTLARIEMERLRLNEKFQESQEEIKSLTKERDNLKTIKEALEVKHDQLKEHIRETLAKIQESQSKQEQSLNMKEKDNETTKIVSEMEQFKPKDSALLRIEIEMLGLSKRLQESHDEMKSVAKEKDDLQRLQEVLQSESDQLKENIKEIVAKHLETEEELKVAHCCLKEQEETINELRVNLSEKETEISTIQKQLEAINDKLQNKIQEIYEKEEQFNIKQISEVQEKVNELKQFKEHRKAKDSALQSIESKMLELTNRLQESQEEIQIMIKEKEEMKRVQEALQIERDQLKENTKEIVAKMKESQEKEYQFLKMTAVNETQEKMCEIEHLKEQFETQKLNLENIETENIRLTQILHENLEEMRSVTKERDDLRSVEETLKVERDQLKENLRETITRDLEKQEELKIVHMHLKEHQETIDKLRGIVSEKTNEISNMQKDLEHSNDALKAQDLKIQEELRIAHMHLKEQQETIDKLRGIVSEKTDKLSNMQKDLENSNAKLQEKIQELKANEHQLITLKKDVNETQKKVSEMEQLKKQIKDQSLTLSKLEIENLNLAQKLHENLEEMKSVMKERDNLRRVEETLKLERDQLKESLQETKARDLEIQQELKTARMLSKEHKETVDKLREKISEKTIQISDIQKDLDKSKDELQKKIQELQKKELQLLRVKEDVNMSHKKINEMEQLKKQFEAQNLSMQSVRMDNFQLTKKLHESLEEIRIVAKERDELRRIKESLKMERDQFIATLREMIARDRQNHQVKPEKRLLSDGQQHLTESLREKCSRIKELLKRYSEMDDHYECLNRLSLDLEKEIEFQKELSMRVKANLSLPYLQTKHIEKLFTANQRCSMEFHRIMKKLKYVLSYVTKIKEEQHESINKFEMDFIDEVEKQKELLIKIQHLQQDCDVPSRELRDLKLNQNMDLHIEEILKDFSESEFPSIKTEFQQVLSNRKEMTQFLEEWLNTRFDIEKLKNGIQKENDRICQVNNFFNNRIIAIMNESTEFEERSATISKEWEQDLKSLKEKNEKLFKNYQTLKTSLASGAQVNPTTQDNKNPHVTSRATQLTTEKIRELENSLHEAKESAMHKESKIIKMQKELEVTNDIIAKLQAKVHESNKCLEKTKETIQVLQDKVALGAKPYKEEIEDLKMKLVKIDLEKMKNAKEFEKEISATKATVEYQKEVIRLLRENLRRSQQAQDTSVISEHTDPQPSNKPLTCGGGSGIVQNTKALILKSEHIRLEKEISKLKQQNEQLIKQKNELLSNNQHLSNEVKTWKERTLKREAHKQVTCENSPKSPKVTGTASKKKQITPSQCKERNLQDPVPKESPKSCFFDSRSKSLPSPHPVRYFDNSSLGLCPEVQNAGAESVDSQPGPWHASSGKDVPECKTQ

FaDu = experiment: Anticancer activity against human FaDu cells assessed as cell doubling measured for 72 hrs by DAPI staining based analysis; assay type: functional
HepG2 = experiment: Anticancer activity against human HepG2 cells assessed as cell growth inhibition measured after 72 hrs by DAPI staining based analysis; assay type: functional
SCC-4 [2] = experiment: Anticancer activity against human SCC-4 cells assessed as cell doubling measured for 72 hrs by DAPI staining based analysis; assay type: functional
786-0 = experiment: Anticancer activity against human 786-0 cells assessed as cell doubling measured for 72 hrs by DAPI staining based analysis; assay type: functional
RL95-2 = experiment: Anticancer activity against human RL95-2 cells assessed as cell growth inhibition measured after 72 hrs by DAPI staining based analysis; assay type: functional
HPAF-II = experiment: Anticancer activity against human HPAF-II cells assessed as cell doubling measured for 72 hrs by DAPI staining based analysis; assay type: functional
SW-403 = experiment: Anticancer activity against human SW403 cells assessed as cell growth inhibition measured after 72 hrs by DAPI staining based analysis; assay type: functional
SCaBER = experiment: Anticancer activity against human SCaBER cells assessed as cell doubling measured for 72 hrs by DAPI staining based analysis; assay type: functional
U-251 = experiment: Anticancer activity against human U-251 cells assessed as cell growth inhibition measured after 72 hrs by DAPI staining based analysis; assay type: functional
SH-4 = experiment: Anticancer activity against human SH-4 cells assessed as cell doubling measured for 72 hrs by DAPI staining based analysis; assay type: functional
HCT-116 = experiment: Antitumor activity against human HCT-116 cells in xenograft model assessed as difference between median time to endpoint time of treated versus control group at 62.5 mg/kg; assay type: functional
UACC-257 = experiment: Anticancer activity against human UACC-257 cells assessed as cell doubling measured for 72 hrs by DAPI staining based analysis; assay type: functional
BFTC-905 = experiment: Anticancer activity against human BFTC-905 cells assessed as cell growth inhibition measured after 72 hrs by DAPI staining based analysis; assay type: functional
Procedure, shortened: (§1)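 Cells were seeded and, after 24 h, DNA content was read as T0. Cells were then exposed to varying drug concentrations for a further 72 h (T72). Fixed cells were DAPI-stained and DNA content measured by automated imaging. T72 values were normalized to T0. GI50 is the concentration giving 50% growth inhibition between T0 and Ymax, obtained by curve fitting.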

BT-20 = experiment: Anticancer activity against human BT-20 cells assessed as cell growth inhibition measured after 72 hrs by DAPI staining based analysis; assay type: functional
Procedure, shortened: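 Cells were seeded, and DNA content at 24 h after seeding (T0) was read by imaging of fixed, DAPI-stained cells. Cells were then exposed to a range of drug concentrations for a further 72 h (T72) and DNA content was read again. T72 values were normalized to T0, and GI50 was taken from curve fits as the concentration giving 50% growth inhibition relative to T0 and Ymax.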

SN12C = experiment: Anticancer activity against human SN12C cells assessed as cell growth inhibition measured after 72 hrs by DAPI staining based analysis; assay type: functional
NCI-H2170 = experiment: Anticancer activity against human NCI-H2170 cells assessed as cell doubling measured for 72 hrs by DAPI staining based analysis; assay type: functional
RXF 393 = experiment: Anticancer activity against human RXF 393 cells assessed as cell doubling measured for 72 hrs by DAPI staining based analysis; assay type: functional
WiDr = experiment: Anticancer activity against human WiDr cells assessed as cell doubling measured for 72 hrs by DAPI staining based analysis; assay type: functional
TK-10 = experiment: Anticancer activity against human TK-10 cells assessed as cell growth inhibition measured after 72 hrs by DAPI staining based analysis; assay type: functional
SCC-4 [3] = experiment: Anticancer activity against human SCC-4 cells assessed as cell growth inhibition measured after 72 hrs by DAPI staining based analysis; assay type: functional
CAL-54 = experiment: Anticancer activity against human CAL-54 cells assessed as cell doubling measured for 72 hrs by DAPI staining based analysis; assay type: functional
JEG-3 = experiment: Anticancer activity against human JEG-3 cells assessed as cell growth inhibition measured after 72 hrs by DAPI staining based analysis; assay type: functional
ST486 [4] = experiment: Anticancer activity against human ST486 cells assessed as cell doubling measured for 72 hrs by DAPI staining based analysis; assay type: functional
[5] = Anticancer activity against human KPL-1 cells assessed as cell growth inhibition measured after 72 hrs by DAPI staining based analysis; assay type: functional
T84 = experiment: Anticancer activity against human T84 cells assessed as cell doubling measured for 72 hrs by DAPI staining based analysis; assay type: functional
ST486 [6] = experiment: Anticancer activity against human ST486 cells assessed as cell growth inhibition measured after 72 hrs by DAPI staining based analysis; assay type: functional
A101D = experiment: Anticancer activity against human A101D cells assessed as cell growth inhibition measured after 72 hrs by DAPI staining based analysis; assay type: functional; procedure, shortened: as §1
SNU-387 = experiment: Anticancer activity against human SNU-387 cells assessed as cell growth inhibition measured after 72 hrs by DAPI staining based analysis; assay type: functional
[7] = molecular target: Centromere-associated protein E (Homo sapiens, UniProt Q02224, T183A); experiment: Binding affinity to human CENP-E T183A mutant assessed as inhibition constant
Centromere-associated protein E (Homo sapiens, UniProt Q02224, T183A), sequence (Q02224 whole entry T183A): as the sequence (Q02224 whole entry, the tested form may be a part) above, with T183A counted along it

GCT = experiment: Anticancer activity against human GCT cells assessed as cell growth inhibition measured after 72 hrs by DAPI staining based analysis; assay type: functional
Procedure, shortened: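 Cells seeded, DAPI-stained DNA content of fixed cells read by imaging 24 h after seeding (T0), and again after a further 72 h exposure to a range of drug concentrations (T72). T72 values were normalized to T0. Curve fits gave the concentration producing 50% growth inhibition relative to T0 and Ymax (GI50).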

YAPC = experiment: Anticancer activity against human YAPC cells assessed as cell doubling measured for 72 hrs by DAPI staining based analysis; assay type: functional
UACC-62 = experiment: Anticancer activity against human UACC-62 cells assessed as cell growth inhibition measured after 72 hrs by DAPI staining based analysis; assay type: functional
[8] = Anticancer activity against human BC-2 cells assessed as cell growth inhibition measured after 72 hrs by DAPI staining based analysis; assay type: functional; procedure, shortened: as §1
CHP-212 = experiment: Anticancer activity against human CHP-212 cells assessed as cell doubling measured for 72 hrs by DAPI staining based analysis; assay type: functional

`CC(C)Oc1ccc(C(=O)N[C@H](CNC(=O)CN(C)C)Cc2ccc(-c3cn4cccc([C@H](C)O)c4n3)cc2)cc1Cl` [GSK-923295A] gave an Activity (UMUC3) of 2.44, an Activity (MDA-MB-468) of 2.05 and an Activity (NCI-H460) of 210%. It also gave an Activity (Capan-2) of 1.89, an Activity (SAOS-2) of 1.5 and a pKi [1] of 8.49. It also gave an Activity (FaDu) of 2.61, a GI50 (HepG2) of 31 nM and an Activity (SCC-4 [2]) of 2.44. The Activity (786-0) was 2.59, the GI50 (RL95-2) was 49 nM and the Activity (HPAF-II) was 2.42. The GI50 (SW-403) was 24 nM, the Activity (SCaBER) was 2.86 and the GI50 (U-251) was 26 nM. It also gave an Activity (SH-4) of 3.12, a Time (HCT-116) of -2.8 days and an Activity (UACC-257) of 1.79. For the same compound, the GI50 (BFTC-905) was 30 nM, the GI50 (BT-20) was 32 nM and the GI50 (SN12C) was 29 nM. For the same compound, the Activity (NCI-H2170) was 1.69, the Activity (RXF 393) was 1.2 and the Activity (WiDr) was 3.05. For the same compound, the GI50 (TK-10) was 49 nM, the GI50 (SCC-4 [3]) was 28 nM and the Activity (CAL-54) was 1.05. It also gave a GI50 (JEG-3) of 25 nM, an Activity (ST486 [4]) of 2.46 and a GI50 [5] of 31 nM. It also gave an Activity (T84) of 2.77, a GI50 (ST486 [6]) of 26 nM and a GI50 (A101D) of 17 nM. It also gave a GI50 (SNU-387) of 32 nM, a pKi [7] of 7.89 and a GI50 (GCT) of 23 nM. The Activity (YAPC) was 2.14, the GI50 (UACC-62) was 25 nM and the GI50 [8] was 45 nM. For the same compound, the Activity (CHP-212) was 1.39.
